Drawing on ChEMBL document CHEMBL1159336, “Nodulisporic acids C, C1, and C2: a series of D-ring-opened nodulisporic acids from the fungus Nodulisporium sp” (2003), this text covers LD90 for 8 compounds.

Common to all, as to assay type: functional
In one assay the test system is Ctenocephalides felis. The assay can be described thus: Insecticidal activity against Ctenocephalides felis.
For the next assay, the system named is Lucilia sericata. The assay can be described thus: Insecticidal activity against Lucilia sericata. In short, it runs like this: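 Blowfly larvae were exposed to test compounds and killing was scored. Activity is reported as the LD90 in ng/mL.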
A further assay deals with Aedes aegypti. The assay can be described thus: Insecticidal activity against Aedes aegypti. The procedure, abridged:
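Mosquito larvae were exposed to test compounds and killing was scored. Activity is reported as the LD90 in ng/mL.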

`CC(C)=CCc1c2c(cc3c4c([nH]c13)[C@@]1(C)[C@@H](CC[C@@H]3[C@]1(C)CC[C@]1(O)O[C@H]([C@H](O)[C@H](C)C(=O)[O-])C[C@@]31C)C4)C1=CC(C)(C)OC(C)(C)[C@H]1[C@@H]2O.[Na+]` came in with an LD90 in the assay with Ctenocephalides felis above 100 µg/mL.
As for `C=C(C)[C@H]1C(=O)c2c3c(cc4c5c(n1c24)[C@@]1(C)C(CC[C@H]2[C@](C)(/C=C/C=C(\C)C(=O)O)[C@@H](O)CC[C@@]21C)C5)C1=CC(C)(C)OC(C)(C)C1[C@@H]3O` (stereo not given in full) [NOD ACID A], the results for the LD90 with Lucilia sericata, with Ctenocephalides felis and with Aedes aegypti were 300 ng/mL, 1 µg/mL and 500 ng/mL, respectively.
The corresponding values for `C=C(C)[C@H]1C(=O)c2c3c(cc4c5c(n1c24)[C@@]1(C)[C@@H](CC[C@@H]2[C@]1(C)CC[C@]1(O)O[C@H](/C=C(\C)C(=O)O)C[C@@]21C)C5)C1=CC(C)(C)OC(C)(C)[C@H]1[C@@H]3O` [NODULISPORIC ACID A1] are 300 ng/mL, 5 µg/mL and 200 ng/mL.
Taken in the same sequence, the figures for `C=C(C)[C@H]1C(=O)c2c3c(cc4c5c(n1c24)[C@@]1(C)[C@@H](CC[C@@H]2[C@]1(C)CC[C@]1(O)O[C@H](C(O)C(C)C(=O)O)C[C@@]21C)C5)C1=CC(C)(C)OC(C)(C)[C@H]1[C@@H]3O` (stereo not given in full) [NODULISPORIC ACID A2] were 600 ng/mL, 10 µg/mL and 800 ng/mL.
With `CC(C)=CCc1c2c(cc3c4c([nH]c13)[C@@]1(C)[C@@H](CC[C@@H]3[C@]1(C)CC[C@]1(O)O[C@H](/C=C(\C)C(=O)[O-])C[C@@]31C)C4)C1=CC(C)(C)OC(C)(C)[C@H]1[C@@H]2O.[Na+]` [NODULISPORIC ACID C1], the LD90 in the assay with Ctenocephalides felis is above 100 µg/mL.
As for `CC(C)=CCc1c2c(cc3c4c([nH]c13)[C@@]1(C)[C@@H](CC[C@H]3[C@](C)(/C=C/C=C(\C)C(=O)[O-])[C@@H](O)CC[C@@]31C)C4)C1=CC(C)(C)OC(C)(C)[C@H]1[C@@H]2O.[Na+]` [NODULISPORIC ACID C SODIUM], the LD90 with Lucilia sericata was determined as 10500 ng/mL; with Ctenocephalides felis, 10 µg/mL; with Aedes aegypti, 10000 ng/mL.
Turning to `CN1C(=O)[C@]23C[C@H]4C(C)(C)[C@@]5(C[C@@]41CN2CC[C@@]3(C)O)C(=O)Nc1cc2c(cc15)OC(C)(C)C=CO2` [PARAHERQUAMIDE], the figures for the LD90 with Lucilia sericata, with Ctenocephalides felis and in the assay with Aedes aegypti were 50000 ng/mL, above 100 µg/mL and 50000 ng/mL, respectively.
In the case of IVERMECTIN, the LD90 with Lucilia sericata is 40 ng/mL; with Ctenocephalides felis it was 10 µg/mL; in the assay on Aedes aegypti, 5 ng/mL.
